Screens: PubChem BioAssay, several laboratories
T cell HTS: modulates CD8 T cell binding to vesicles; 2C CD8+ T cell-vesicle binding, flow cytometry; active compounds read low; 0.068% of 330,000 active; response (vesicle binding), % at 7 µM;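 active = response, share of CD8 T cells binding vesicles, and their 90th percentile fluorescence all below set limits, cut at about 80% in these data, passing the limit was not always enough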;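 also: values below 100% mean blocked vesicle binding to the CD8+ T cells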
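Benchmarks: naked versus QL9-loaded vesicles / Assay system: purified 2C TCR transgenic mouse naive CD8+ T cells / Technique: high-throughput flow cytometry with anti-B7-1 and anti-CD8 staining / Timing: Cell–vesicle co-incubation 1.5 h at 37 °C, staining 20 min on ice / Read-out: percent CD8+ FL2 mean versus row control / Probe or stimulus: QL9-loaded Drosophila micro-vesicles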
PolyA inh: blocks polyadenylation in yeast reporter cells; S. cerevisiae SKY197-pL101 polyadenylation reporter, beta-gal luminescence; efflux-impaired pdr1/pdr3 knockout yeast; score 100 = 6 SD above DMSO; activity score, % at 12 µM; 0.02% of 300,000 active;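 active = lowest replicate activity score at least 50, where 100 means six control SD above control mean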;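 also: yeast exposed to compound for 9 h at 30 °C; higher score means more reporter readthrough which indicates perturbed polyadenylation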
Rce1 inhib: yeast Ras-converting enzyme inhibition. AID 2563. 0.27% of 290,000 active. calls only. yeast membranes, quenched prenylated peptide cleavage fluorescence. Q03530;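 active = fall in fluorescence gain of 50% or more versus controls, with final raw signal at or below 3038400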;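 also: plate controls were neutral control wells for no effect and wells lacking membranes for full effect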
Target sequence (Q03530 whole entry, looked up): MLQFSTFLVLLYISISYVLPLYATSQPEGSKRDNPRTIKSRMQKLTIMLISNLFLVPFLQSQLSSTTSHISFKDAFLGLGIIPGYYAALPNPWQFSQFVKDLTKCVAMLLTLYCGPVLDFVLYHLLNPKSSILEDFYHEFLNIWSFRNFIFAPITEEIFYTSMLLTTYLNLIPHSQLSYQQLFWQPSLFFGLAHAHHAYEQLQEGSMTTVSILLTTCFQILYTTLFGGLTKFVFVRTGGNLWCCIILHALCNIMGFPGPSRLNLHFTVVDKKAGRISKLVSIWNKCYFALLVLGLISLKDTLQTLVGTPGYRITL
aDG glyco act: alpha-DG glycosylation activation; Pro5-aDG cells, alpha-DG glycosylation AlphaScreen (IIH6); 0% Pro5, 100% B10-LARGE cell signal; activation, % at 10 µM; 0.22% of 360,000 active; AID 624168;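 active = activation of at least 8% versus controls, or a plate z-score of at least 8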;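 also: Pro5 are CHO cells carrying HIG-tagged alpha-DG that lacks glycosylation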
Starred values were filed as active, the others as inactive; i = inactive; ? = inconclusive; . = not tested or not shown; + = active, no number. Shown are actives, neighbours in structure and some others; about 0.51% of the full set was active somewhere.

SMILES	T cell HTS	PolyA inh	Rce1 inhib	aDG glyco act
CC1C(=O)N(Cc2cn(CC3CCCCC3)nn2)CCS(=O)(=O)N1Cc1ccc(-c2cccc(CO)c2)cc1 (centres undefined)	.	.	.	0
CC(=O)N(C1=C(N)C(=O)c2ccccc2C1=O)c1ccccc1	400	-5	i	4.1*
O=C1c2ccccc2C(=O)c2c1cccc2N(CCO)CCO	219	4	i	0
O=C(/C=C/c1cn(-c2ccccc2)nc1-c1ccccc1)Nc1ccc(C(=O)O)cc1	349	-7	i	0
CC(C)(C)OC(=O)C(Oc1ccccc1[N+](=O)[O-])C(=O)OC(C)(C)C	.	.	.	0
COc1ccc(NC(=S)NCCC2=CCCCC2)cc1OC	155	4	i	0
CCN(CC)c1nc(N)c2c(N)nc(OC)cc2c1C#N	411	-2	+	0
CCN(C(=O)COC(=O)c1cn(-c2ccccc2)nc1-c1ccccc1)C1CCS(=O)(=O)C1 (centres undefined)	179	6	+	0
c1ccc(-c2ccc(-c3cn4c(n3)CCC4)cc2)cc1	111	-28	+	0
COc1cc(NC(=O)C/C(C)=N/NC(=O)c2cccc(O)c2)c(OC)cc1Cl	579	6	+	0
N=c1c(C(=O)NCc2ccc(F)cc2)cc2c(=O)n3ccccc3nc2n1Cc1cccnc1	192	-8	+	0
CC(C)c1ccc(C(=O)N2CCCCC2c2cc(C(=O)Nc3ccncc3)no2)cc1 (centres undefined)	.	.	.	1
CCOc1cccc(-c2nn(-c3ccccc3)cc2/C=C(/C#N)C(=O)NCCCn2ccnc2)c1	197	3	+	0
CCc1c(C)nc(SCC(=O)Nc2nc(-c3ccc(OC)cc3)cs2)[nH]c1=O	53*	-14	i	1
CC1(C)OC(=O)N(c2ccccc2)C12C=Cc1c(ccc3ccccc13)O2 (centres undefined)	237	-57	i	0
C=CCn1cc(-c2ccccc2)cc(C#N)c1=O	235	8	+	0
CN1CCN(CCNC(=O)c2ccc3nc(-c4ccc(F)cc4)c(-c4ccc(F)cc4)nc3c2)CC1	320	8	i	8.0*
COc1cc(OC)cc(C(=O)Nc2cccc(C(C)=O)c2)c1	213	-5	i	0
CCOc1ccc(NC(=O)c2nnn(CC(=O)Nc3ccccc3OCC)c2N)cc1	255	-2	i	0
COc1ccc2nc(C)cc(SCC(=O)N/N=C/c3ccco3)c2c1	209	-6	i	0
O=C1CN(C(=O)c2ccc(F)cc2)c2ccccc2N1	26*	-3	i	0
Cc1cccc(-c2oc3ccccc3c2C#CCCO)c1	607	15	+	0
O=C(c1ccc2c3c(cccc13)CC2)C1CCCN(Cc2ccncc2)C1 (centres undefined)	233	-10	i	0
Oc1c(N=NC(=S)Nc2ccccc2F)c2ccccc2n1Cc1ccccc1F	212	-4	+	1
O=C(NCc1nnnn1-c1ccc(F)cc1)c1ccc2c(c1)OCO2	.	.	.	0
SMILES	T cell HTS	PolyA inh	Rce1 inhib	aDG glyco act
CCCc1cc(=O)n2[nH]c(C)c(-c3ccccc3)c2n1	155	2	+	0
OCCCCNCc1cc(Br)ccc1OCc1ccccc1F	27*	-3	i	1
Cc1ccc(S(=O)(=O)Nc2c(O)ccc3ccccc23)cc1	33*	0	i	1
O=C1C=C(N(CCO)Cc2ccccc2)c2ccccc2C1=O	.	-20	i	14*
NCc1csc(Nc2ncccn2)n1	.	.	.	0
CCCCn1nnnc1C(c1cc2ccccc2o1)N1CCCN(C(=O)OC(C)(C)C)CC1 (centres undefined)	.	.	.	0
COc1ccc(C2C3=C(CC(C)(C)CC3=O)Nc3n[nH]c(C)c32)cc1 (centres undefined)	312	4	+	1
COc1ccc(C(=O)NC(=S)NCc2ccco2)cc1Br	196	-3	i	0
N#Cc1ccc(-c2nc3ccc(Cl)cn3c2Cc2ccccc2)cc1	.	.	.	0
C[C@H](CO)N1C[C@H](C)[C@@H](CN(C)C(=O)Nc2ccc(C(C)(C)C)cc2)OCc2cnnn2CCCC1=O	.	.	.	0
CN1CCc2c(sc(NC(=O)CS(=O)(=O)c3ccccc3)c2C(N)=O)C1	383	-12	i	0
O=C(CC(Nc1ccc(F)cc1)c1ccccc1)c1ccccc1 (centres undefined)	173	-20	+	0
COc1ccc(NC(=O)COC(=O)c2c(NC(C)=O)sc(C)c2C)cc1	.	.	.	0
Cc1ccc(-n2ncc3c(N4CCCC(C)C4)ncnc32)c(C)c1 (centres undefined)	43*	26	i	1
CC(=O)Oc1cc(O)c2c(=O)c(OC(C)=O)c(-c3ccc(OC(C)=O)c(OC(C)=O)c3)oc2c1	65*	-11	i	0
CCOc1ccc(-n2cc(C(=O)N3CCC(C)CC3)c3cc(OC)c(OC)cc3c2=O)cc1	659	4	i	7.5*
CCOC(=O)c1sc2nc(C3CC3)cc(-c3ccc(OC)cc3)c2c1N	194	-5	+	1
COC(=O)c1ccc(CNCC(O)COc2ccc(-c3ccccc3)cc2)cc1 (centres undefined)	184	8	i	0
O=S(=O)(O)c1cc2oc(-c3ccccc3)nc2c2ccccc12	744	0	+	0
Cc1ccc(CN2CCNC(=O)C2CC(=O)NC2CCCCCC2)o1 (centres undefined)	156	1	+	0
CCN1CCc2c(sc(NC(=O)c3ccc(S(=O)(=O)N(C)c4ccccc4)cc3)c2C(=O)NC)C1	245	26	i	43*
CC1CCCCC1NC(=O)C1CCC(CNS(=O)(=O)c2cccc3cccnc23)CC1 (centres undefined)	269	3	i	0
COc1ccc2c(c1OC)C(=O)N1C2SC(C)(C)[C@H]1C(=O)NC(C)C (some centres undefined)	252	25	i	0
C[C@@]12CCC=C[C@H]1[C@H](c1ccc(/C=C/c3ccccc3)cc1F)N(Cc1ccccc1)C2=O	0	7	+	0
COc1ccc(/C=C/C(=O)O)cc1	i	.	.	0
SMILES	T cell HTS	PolyA inh	Rce1 inhib	aDG glyco act
CCn1cc(CN2CCC(C(=O)Nc3cccc(-c4cccc(F)c4)c3)CC2)cn1	296	1	i	1
CC(=O)c1c(O)cc2c3c1OC(C)(C)C1CCC(C)(CC31)O2 (centres undefined)	.	.	.	0
CC(C)[C@H](NS(=O)(=O)c1ccccc1)C(=O)OCC(=O)NC(=O)c1cccn1C	422	?	i	0
O=C(N/N=C/c1cccc(OC(=O)c2ccccc2Cl)c1)c1cccnc1	0.0*	8	i	0
NC(=S)NN=C(c1ccc(F)cc1)C1CC1	.	.	.	2
CCSCCOC(=O)C1=C(C)NC(=O)NC1c1ccccc1 (centres undefined)	436	9	+	0
O=C1C=C(Nc2ccccc2)c2ccccc2C1=O	.	-24	i	11*
